Assay outcomes (PubChem)
Shown is part of a subset that was picked to be rich in hits.
CDK5 p35 inh: inhibitors of human CDK5/p35 kinase, primary screen, biochemical, single concentration. Cyclin-dependent kinase 5 (Homo sapiens) + Cyclin-dependent kinase 5 activator 1 (Homo …. AID 488839, 2010. inhibition, % at 10 µM. Recombinant CDK5/p35, ADP-Glo luminescence, 60 min. 330,000 tested, 0.01% active;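 active = highest replicate inhibition of at least 50% and at least 75% of replicates reaching 50%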;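 note: plate controls were DMSO neutral control for no effect and GW8510 at 10 µM for full effect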
GSK3beta inhib: human GSK3beta kinase inhibitors, primary screen, biochemical, cell-free homogeneous, HTS. Glycogen synthase kinase-3 beta (Homo sapiens), P49841. GST-GSK3beta kinase, ADP-Glo luminescence, 60 min; hits give low values. activity score (negative = inhibition), % at 10 µM. 300,000 tested, 0.038% active. AID 2097, 2009;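 active = more than half of replicate wells score below -50%, meaning over 50% inhibition versus plate controls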;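 note: 0% = median DMSO wells and -100% = median GW8510 positive control wells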
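test system = GST-tagged human GSK3beta kinase, cell-free | reagent = 25 µM ATP with peptide substrate | dosing = one dose of 10 µM per compound | schedule = 60 min reaction, RT | detection = luminescent ADP-Glo measurement of ADP formed | control set = DMSO neutral wells and GW8510 at 20 µM as positive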
STK33 inh: inhibitors of purified STK33 kinase, primary screen, biochemical, ADP-Glo luminescence, homogeneous, cell-free; Serine/threonine-protein kinase 33 (Homo sapiens), Q9BYT3; inhibition, % at 10 µM; AID 2661, 2010; 320,000 tested, 0.073% active; MBP phosphorylation;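 active = inhibition at or above 25%, using the most active replicate where run in duplicate; inactive = inhibition below 25%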
Target sequence (Q9BYT3 whole entry, looked up): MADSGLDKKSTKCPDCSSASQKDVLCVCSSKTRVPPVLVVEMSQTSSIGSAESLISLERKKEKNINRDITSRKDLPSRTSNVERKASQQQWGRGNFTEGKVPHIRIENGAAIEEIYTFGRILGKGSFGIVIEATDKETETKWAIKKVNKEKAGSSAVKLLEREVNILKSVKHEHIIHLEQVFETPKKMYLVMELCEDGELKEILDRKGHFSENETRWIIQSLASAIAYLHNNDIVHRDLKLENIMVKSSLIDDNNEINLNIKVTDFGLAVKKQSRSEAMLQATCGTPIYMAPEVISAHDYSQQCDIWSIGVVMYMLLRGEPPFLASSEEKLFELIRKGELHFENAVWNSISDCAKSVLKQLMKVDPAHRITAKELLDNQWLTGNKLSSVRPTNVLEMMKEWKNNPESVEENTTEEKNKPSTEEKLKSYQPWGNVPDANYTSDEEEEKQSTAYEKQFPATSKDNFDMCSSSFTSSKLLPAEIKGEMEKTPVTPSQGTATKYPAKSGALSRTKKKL
DYRK1A inh: rat Dyrk1A kinase inhibitors, primary screen, biochemical, single point, plate reader; Dual specificity tyrosine-phosphorylation-regulated kinase 1A (Rattus norvegicus), Q63470; ADP-Glo luminescence, NFATc1 peptide; inhibition, % at 12.5 µM; 310,000 tested, 0.43% active; in the data active = inhibition above about 50%;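 note: plate controls were vehicle with enzyme for no effect and no enzyme for full effect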
GSK3 alpha inh: blockers of GSK3A enzyme activity – biochemical, luminescence, cell-free homogeneous, HTS, primary screen; 320,000 tested, 0.1% active; Glycogen synthase kinase-3 alpha (Homo sapiens), P49840; inhibition, % at 10 µM; GSK-3 alpha kinase, ADP-Glo luminescence, 60 min;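 active = more than half of replicates show inhibition above 20%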;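 note: GST-tagged GSK-3 alpha with peptide substrate and 25 µM ATP; 0% = DMSO neutral wells and 100% = GW8510 positive control wells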
Dyrk1A artifact: ADP-Glo luciferase interference without Dyrk1A, dose response, artefact control for Dyrk1A inhibitor project, biochemical, luminescence, cherry-pick, set 02; shares compounds with DYRK1A inh; AID 588348, 2011; AC50, µM (series often up to 12 µM), without a hit: at the highest dose activity change, negative = inhibition; 1,300 tested, under 10 active; ADP-Glo luciferase artifact assay, no Dyrk1A;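 active = fitted half-maximal dose AC50 no more than ten times the top valid tested dose, with luminescence dropping as dose rises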
Numbers without * were called inactive; · = not tested or not shown.

SMILES | CDK5 p35 inh | GSK3beta inhib | STK33 inh | DYRK1A inh | GSK3 alpha inh | Dyrk1A artifact
CC(=O)N(/N=C1\Sc2ccccc2C1=O)c1cccc(C)c1 | 3 | -1 | 1 | 50* | 1 | 7%
COc1cccc(C(=O)Nc2ccc(F)c(F)c2F)c1 | -1 | 1 | -1 | 51* | -1 | 8%
Cc1cc(-c2ccc(C(=O)O)s2)cnc1N | 0 | -4 | -1 | 65* | 0 | 9%
CC1=C(C(=O)Nc2ccccc2)C(c2ccc(N(C)C)cc2)NC(=O)N1 (centres undefined) | 3 | -8 | -1 | -16 | -5 | ·
CC[N+]1=CN(c2ccccc2)C(C)=CC1(C)C | -1 | 2 | -1 | -7 | 0 | ·
C=CCN1C(=O)/C(=C/c2ccccc2)S/C1=N/c1nccs1 | -1 | 1 | 0 | 58* | -1 | 7%
CSc1nc(-c2cccs2)c(C#N)c(=O)[nH]1 | 0 | 3 | 1 | 48 | 1 | ·
S=c1sc2ccccc2n1CCc1ccncc1 | 0 | -20 | 9 | 62* | 35 | 10%
Cc1[nH][nH]c(=O)c1N=Nc1ccccc1Cl | -3 | -10 | 0 | 55* | 20 | 8%
CC(=O)N/C(=C\c1ccccc1)C(=O)OCC(=O)NC(C)C12CC3CC(CC(C3)C1)C2 (centres undefined) | -2 | 3 | -3 | 1 | -1 | ·
CN(CC(=O)Nc1c(Cl)cccc1Cl)C(=O)Cc1ccsc1 | 1 | · | 1 | -2 | 1 | ·
COc1ccc(C(=O)NCc2nc(C)c(C)s2)cc1OC1CCN(C(C)C)CC1 | -1 | 2 | -2 | -3 | -3 | ·
COc1ccc2nc3c(cc2c1)c(NC(=O)C1CCCO1)nn3CC(C)C (centres undefined) | 28 | -88* | 1 | 79* | 99* | 10%
Cc1ccc(-n2nnnc2SCC(=O)NNC(=O)c2ccc([N+](=O)[O-])cc2)cc1 | 2 | 0 | -2 | -5 | -1 | ·
S=c1[nH]c2ccccc2n1CCc1ccncc1 | 0 | · | · | 30 | · | ·
OCc1cc(C(O)CNCCCCCCOCCCCc2ccccc2)ccc1O (centres undefined) | 1 | 0 | 0 | 53* | 9 | 9%
Nc1nonc1C(=O)NCCNc1ccc([N+](=O)[O-])cn1 | 1 | 4 | -1 | 3 | -1 | ·
CC1(C)C(=O)Nc2ccccc2N1C(=O)COC(=O)C12CC3CC(CC(O)(C3)C1)C2 | -1 | -5 | -1 | 2 | 0 | ·
CCC(=O)N1CCN(c2ccnc3cc(Cl)ccc23)CC1 | 1 | -7 | 4 | 55* | 5 | 8%
COC(=O)c1cc(OC)c(OC)cc1NC(=O)CSc1nnnn1Cc1ccccc1 | 1 | 0 | -2 | 0 | -3 | ·
CC(C)C(=O)Nc1nnc(SCC(=O)NCC2CCCO2)s1 (centres undefined) | 0 | -2 | -1 | 1 | -3 | ·
NC1=NC(=O)/C(=C/c2cccs2)S1 | 1 | 1 | 1 | 53* | 2 | 11%
Clc1cccc(Cc2nn[nH]n2)c1 | 0 | 3 | 3 | 59* | -9 | 11%
O=c1cc(-c2ccco2)oc2c1ccc1ccccc12 | 0 | -1 | 1 | 59* | 3 | 7%
